Data on 35 compounds can be found in ChEMBL document CHEMBL1135907, “Novel 5-substituted 2,4-thiazolidinedione and 2,4-oxazolidinedione derivatives as insulin sensitizers with antidiabetic activities” (J Med Chem, 2002).

One may read the EC50 as the concentration at which the effect is half-maximal.

The nature of experiment [1]: Plasma glucose-lowering activity at a dosage of 0.005% in the diet in KKA(y) mice. The experiment is classed as functional, Mus musculus. An outline of the steps: (§1)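 KKAy mice (9–13 weeks old), five per group, grouped by blood glucose after 3 d on powdered CE-2 chow. Dietary admixture at 0.001, 0.005 or 0.01% for 4 d, food and water ad libitum. Orbital-vein plasma glucose measured enzymatically and expressed as maximum percent reduction versus control; Dunnett's test.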

The nature of experiment [2]: Plasma lipid-lowering activity at a dosage of 0.001% in the diet in KKAy mice. The experiment is classed as functional, Mus musculus. The procedure, abridged:
(§2)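 KKAy mice (9–13 weeks old), five per group, on powdered CE-2 diet containing compound at 0.001, 0.005 or 0.01% for 4 d. Plasma triglyceride from orbital-vein blood measured enzymatically and reported as maximum percent reduction from control; Dunnett's test; less than 10% reduction flagged.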

For experiment [3], the species on record is Mus musculus. The experiment in a line: Effective dose for 25% reduction in plasma glucose-lowering activity of KKAy mice. The experiment is classed as functional. An outline of the steps:
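KKAy mice (9–13 weeks old), five per group, allocated by blood glucose after 3 d on powdered CE-2 chow. Compounds given as dietary admix at three levels chosen from first screening, 4 d ad libitum. Orbital-vein plasma glucose assayed enzymatically. Dose in mg/kg/d computed from food intake and body weight; ED25 derived by linear regression.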

Experiment [4] in a line: Plasma glucose-lowering activity at a dosage of 0.001% in the diet in KKAy mice. The experiment is classed as functional, Mus musculus. The procedure, abridged: as §1
Experiment [5] can be described thus: Plasma lipid-lowering activity at a dosage of 0.005% in the diet in KKA(y) mice. The experiment is classed as functional, Mus musculus. The procedure, abridged:
as §2

Experiment [6] is filed under the species Rattus norvegicus. The experiment is described as follows: Effective dose for 25% reduction in plasma glucose-lowering activity in Wistar fatty rats. The experiment is classed as functional. An outline of the steps:
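Wistar fatty rats (10–15 weeks old), five per group, allocated by plasma glucose and triglyceride. Oral dosing by stomach tube once daily for 6 d at three doses, suspended in 0.5% methyl cellulose; CE-2 pellets and water ad libitum. Tail-vein plasma glucose measured; ED25 taken from the three-dose response by linear regression.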

Experiment [7] addresses T1, RXR alpha/PPAR gamma (Homo sapiens, UniProt P19793+P37231).
T1 sequence (P37231 whole entry): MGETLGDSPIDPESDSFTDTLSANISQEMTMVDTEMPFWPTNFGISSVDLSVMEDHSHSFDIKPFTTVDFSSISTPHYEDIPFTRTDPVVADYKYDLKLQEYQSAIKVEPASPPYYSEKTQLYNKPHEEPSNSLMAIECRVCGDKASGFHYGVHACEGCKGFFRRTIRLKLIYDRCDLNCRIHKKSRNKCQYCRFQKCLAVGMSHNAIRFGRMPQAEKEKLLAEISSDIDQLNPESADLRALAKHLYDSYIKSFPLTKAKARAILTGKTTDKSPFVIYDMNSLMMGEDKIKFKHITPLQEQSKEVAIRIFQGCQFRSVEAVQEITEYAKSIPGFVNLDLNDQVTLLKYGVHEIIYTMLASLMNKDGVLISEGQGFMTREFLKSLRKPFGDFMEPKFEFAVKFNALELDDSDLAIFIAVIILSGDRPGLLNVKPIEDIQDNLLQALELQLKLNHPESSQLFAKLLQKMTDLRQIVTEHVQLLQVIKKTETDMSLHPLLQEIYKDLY
T1 sequence (P19793 whole entry): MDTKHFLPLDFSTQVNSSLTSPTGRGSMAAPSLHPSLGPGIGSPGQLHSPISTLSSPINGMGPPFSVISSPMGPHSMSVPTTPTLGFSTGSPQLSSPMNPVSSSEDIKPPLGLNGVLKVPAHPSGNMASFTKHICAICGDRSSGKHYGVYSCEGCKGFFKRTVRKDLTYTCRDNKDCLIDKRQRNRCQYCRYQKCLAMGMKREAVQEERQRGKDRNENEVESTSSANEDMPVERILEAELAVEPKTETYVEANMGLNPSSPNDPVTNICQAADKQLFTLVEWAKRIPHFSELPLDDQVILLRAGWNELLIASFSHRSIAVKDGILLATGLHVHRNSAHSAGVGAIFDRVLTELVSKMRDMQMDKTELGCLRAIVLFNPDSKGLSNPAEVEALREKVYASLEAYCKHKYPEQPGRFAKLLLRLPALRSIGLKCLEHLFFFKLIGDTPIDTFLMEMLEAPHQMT
The experiment is described as follows: Transcriptional activation in COS cells expressing PPAR gamma and RXR alpha.

For experiment [8], the species on record is Mus musculus. The experiment is described as follows: Effective dose for 25% reduction in plasma lipid-lowering activity in KKAy mice. The experiment is classed as functional. An outline of the steps:
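Male/female not stated; KKAy mice, 9–13 weeks old, fed powdered CE-2 chow 3 d, grouped (five per group) by blood glucose. Compounds given as dietary admixture at three levels (0.01, 0.005 or 0.001% in diet) for 4 d. Orbital-vein plasma triglyceride measured enzymatically as % reduction vs control; dose (mg/kg/d) from food intake and body weight; ED25 by linear regression.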

Experiment [9] in a line: Plasma lipid-lowering activity at a dosage of 0.01% in the diet in KKAy mice. The experiment is classed as functional, Mus musculus. An outline of the steps:
as §2

Setting [10] is: Rattus norvegicus, Plasma, read-out: ED25.

`COc1cc(CCCC2SC(=O)NC2=O)ccc1OCc1nc(-c2ccccc2)oc1C` (configuration not stated): the Activity in experiment [1] was determined as 54; in experiment [2], 24; in experiment [4], 12; in [5], 58. This compound also showed an ED25 in [3] of 3.17 mg/kg/day.

Consider `COc1cc(CCCC2OC(=O)NC2=O)ccc1OCc1nc(-c2ccco2)oc1C` (single isomer, unassigned; (-)), for which the Activity in experiment [1] and in experiment [2] was less than 10 throughout. Further, the ED25 in experiment [6] amounted to 0.362 mg/kg/day. Moreover, the EC50 in experiment [7] came out at 35.4 nM.

On to `COc1cc(CCCC2OC(=O)NC2=O)ccc1OCc1nc(-c2ccccc2)oc1C` (configuration not stated), for which the Activity in experiment [1] was 61; in experiment [4] it was 48; in [5], 75.

Consider `CC1(COc2ccc(CC3SC(=O)NC3=O)cc2)CCCCC1` (configuration not stated) [CIGLITAZONE], for which the ED25 in experiment [8] came to 25 mg/kg/day.

Take `O=C1NC(=O)C(CCCc2ccc(OCc3coc(-c4ccccc4)n3)cc2)O1` (configuration not stated): the Activity in [1] worked out at 44.

As for `Cc1oc(-c2ccco2)nc1COc1ccc(CCCC2OC(=O)NC2=O)cc1` (configuration not stated), the Activity was 61 in experiment [1], 38 in [4] and 58 in [5].

Turning to `Cc1oc(-c2ccccc2)nc1CCOc1ccc(/C=C/C=C2\SC(=O)NC2=O)cc1`, the Activity in experiment [1] and in [5] was 13 throughout.

`Cc1oc(-c2ccccc2)nc1CCOc1ccc(CCCCC2OC(=O)NC2=O)cc1` (configuration not stated): the Activity in experiment [1] and in [5] was 27 in each case.

In turn, `Cc1oc(-c2cccc3ccccc23)nc1COc1ccc(CCCC2OC(=O)NC2=O)cc1` (configuration not stated) showed an Activity in experiment [1] of 23.

Turning to `Cc1oc(-c2ccccc2)nc1CCCOc1ccc(CC2OC(=O)NC2=O)cc1` (configuration not stated), the figures for the Activity in [1] and in experiment [5] were 30 and 25, respectively.

On to `COc1cc(CCCC2OC(=O)NC2=O)ccc1OCc1nc(-c2ccco2)oc1C` (stereo in doubt; 64), for which the Activity in experiment [1] is 58; in experiment [2] it was less than 10; in experiment [4], 39; in experiment [5] it was 74. The ED25 in experiment [6] came to 0.069 mg/kg/day. For the same compound, the EC50 in experiment [7] turned out to be 24.1 nM.

`Cc1oc(-c2ccccc2)nc1COc1ccc(CCC2SC(=O)NC2=O)cc1` (configuration not stated): the Activity in [1] turned out to be 24; in experiment [5], 15.

Take `Cc1oc(-c2ccccc2)nc1COc1ccc(CCC2OC(=O)NC2=O)cc1` (configuration not stated): the Activity came to 63 in experiment [1], 13 in [2], 28 in [4] and 60 in experiment [5]. For the same compound, in [3], the ED25 was found to be 1.31 mg/kg/day.

Take `Cc1oc(-c2ccccc2)nc1CCCc1ccc(CCCC2OC(=O)NC2=O)cc1` (configuration not stated): the Activity in experiment [1] came to 22; in experiment [5], 19.

For the compound `Cc1oc(-c2ccccc2)nc1CCOc1ccc(CCCCCC2OC(=O)NC2=O)cc1` (configuration not stated), the values for the Activity in [1] and in [5] were 23 and 17, respectively.

As for `Cc1oc(-c2cc3ccccc3o2)nc1COc1ccc(CCCC2OC(=O)NC2=O)cc1` (configuration not stated), the Activity was 47 in experiment [1], 12 in [2], 27 in [4] and 71 in experiment [5].

In the case of `Cc1oc(-c2ccccc2)nc1CCOc1ccc(CCCC2OC(=O)NC2=O)cc1` (configuration not stated), the Activity in experiment [1] worked out at 49; in experiment [2], 26; in [4], 11; in experiment [5] it was 41. The compound further showed an ED25 in experiment [3] of 2.91 mg/kg/day.

Turning to `Cc1oc(-c2ccccc2)nc1COc1ccc(/C=C/C=C2/OC(=O)NC2=O)cc1`, the Activity in experiment [1] was determined as 23; in experiment [5], 29.

Consider `Cc1oc(-c2ccccc2)nc1COc1ccc(CCCC2SC(=O)NC2=O)cc1` (configuration not stated), for which the Activity in experiment [1] is on record as 48; in [2], less than 10; in experiment [4] it was less than 10; in experiment [5], 37.

Take `Cc1oc(-c2ccccc2)nc1COc1ccc(CCCCCC2OC(=O)NC2=O)cc1` (configuration not stated): the Activity was 45 in experiment [1] and 59 in experiment [5].

As for `Cc1oc(-c2ccccc2)nc1COc1ccc(CCCCC2SC(=O)NC2=O)cc1` (configuration not stated), the Activity in experiment [1] amounted to 22; in [5] it was 21.

Take `Cc1oc(-c2ccccc2)nc1CCOc1ccc(CCC2SC(=O)NC2=O)cc1` (configuration not stated): the results for the Activity in [1] and in experiment [5] were 14 and 32, respectively.

`Cc1oc(-c2ccccc2)nc1COc1ccccc1CCCC1OC(=O)NC1=O` (configuration not stated): the values for the Activity in experiment [1] and in [9] were 11 and 33, respectively.

For the compound `Cc1oc(-c2ccccc2)nc1COc1ccc(CCCCCC2SC(=O)NC2=O)cc1` (configuration not stated), the Activity in experiment [1] was 19; in experiment [5] it was less than 10.

As for `COc1cc(CCCC2OC(=O)NC2=O)ccc1OCc1nc(-c2ccco2)oc1C` (stereo in doubt; (+)-64), the results for the Activity in experiment [2] and in experiment [4] were 32 and 45, respectively. This compound also displayed an ED25 in experiment [6] of 0.05 mg/kg/day. The compound further gave an EC50 in experiment [7] of 8.87 nM.

`Cc1oc(-c2cc3ccccc3s2)nc1COc1ccc(CCCC2OC(=O)NC2=O)cc1` (configuration not stated): the Activity in [1] was 48; in experiment [2] it was 24; in experiment [4], 25; in experiment [5] it was 62.

With `Cc1oc(-c2ccccc2)nc1CCOc1ccc(CCC2OC(=O)NC2=O)cc1` (configuration not stated), the Activity in experiment [1] amounted to 56; in experiment [2] it was 15; in [4] it was 18; in experiment [5] it was 53. In [3], this compound yielded an ED25 of 4.83 mg/kg/day.

For the compound `Cc1oc(-c2ccccc2)nc1COc1ccc(CCCC2OC(=O)NC2=O)cc1` (configuration not stated), the Activity in [1] stood at 61; in experiment [2], 55; in [4] it was 53; in [5] it was 83. Besides, the ED25 worked out at 0.402 mg/kg/day in [3] and 0.078 mg/kg/day in [6] (setting [10]). In [7], this compound had an EC50 of 119 nM.

`Cc1oc(-c2ccccc2)nc1COc1ccc(CCCC2OC(=O)NC2=O)cn1` (configuration not stated): the Activity came out at 54 in experiment [1], 69 in [2], 53 in experiment [4] and 82 in [5]. The ED25 in [6] (setting [10]) worked out at 0.048 mg/kg/day. The same compound registered an EC50 in [7] of 16.5 nM.

Regarding `Cc1oc(-c2ccccc2)nc1COc1cccc(CCCC2OC(=O)NC2=O)c1` (configuration not stated), the Activity in [1] stood at 32; in [9] it was 47.

On to `Cc1oc(-c2ccc3ccccc3c2)nc1COc1ccc(CCCC2OC(=O)NC2=O)cc1` (configuration not stated), for which the Activity in experiment [1] turned out to be 55; in [2] it was 40; in experiment [4], 45; in [5], 72. In experiment [6] (setting [10]), the ED25 was determined as 0.178 mg/kg/day. In experiment [7], this compound displayed an EC50 of 29.3 nM.

On to `Cc1sc(-c2ccccc2)nc1COc1ccc(CCCC2OC(=O)NC2=O)cc1` (configuration not stated), for which the Activity was found to be 43 in [1], 17 in [2], 15 in [4] and 58 in experiment [5]. For the same compound, the ED25 in experiment [6] (setting [10]) came to 0.5 mg/kg/day. Moreover, the EC50 in [7] amounted to 813 nM.

`Cc1oc(-c2ccccc2)nc1COc1ccc(CCCCC2OC(=O)NC2=O)cc1` (configuration not stated): the Activity amounted to 43 in [1] and 51 in experiment [5].

On to `Cc1oc(-c2ccccc2)nc1CCC(=O)c1ccc(CCCC2OC(=O)NC2=O)cc1` (configuration not stated), for which the Activity in [1] is listed as 32; in experiment [5], 17.

As to `Cc1oc(-c2ccccc2)nc1CCC(O)c1ccc(CCCC2OC(=O)NC2=O)cc1` (configuration not stated), the results for the Activity in experiment [1] and in experiment [5] were 23 and 22, respectively.
